# Results reported in PubChem BioAssay.
# Active and inactive are the calls of the source.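 Rule for the calls, unless noted: active = GFP response above 150% of the DMSO level; inconclusive = fewer than 70 events counted for a yeast strain; inactive = the rest.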
# Experiments:
# [1] = hit retest on RPL19A-GFP reporter strain – cell-based, S. cerevisiae, flow cytometry, cherry picks, mother/daughter gates, confirmation (AID 2270;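 active = GFP response below 50% of the DMSO control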); conditions: 3 h, at 10 µM, stronger effect = lower value, 100 = same GFP as DMSO wells
# [2] = yeast TOR pathway reporter LAP4-GFP change – cell-based, cherry picks, flow cytometry, mother/daughter gates, confirmation (AID 2271;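 active = GFP response above 150% of the DMSO control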;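 note: ratio of sample to DMSO plate mean so 100% equals DMSO level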); conditions: S. cerevisiae LAP4-GFP strain, 3 h, at 10 µM, stronger effect = higher value, 100 means same as DMSO control
# Summary of the method: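 Material – Alexa Fluor 633-labelled Saccharomyces cerevisiae GFP-fusion strain, single-plex · Incubation – compound exposure 3 h at 30 °C, end-over-end rotation · Measured by – GFP by flow cytometry · Measure – median GFP fluorescence as percent of plate-mean DMSO wells · Control set – positive rapamycin (400 ng/mL), negative DMSO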
# [3] = TOR pathway reporter MEP2-GFP, retest of hits – S. cerevisiae, flow cytometry GFP, cherry picks, confirmation (AID 2272;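 active = GFP response above 150% of the DMSO control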;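 note: ratio of well signal to plate DMSO mean so 100% equals DMSO level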); conditions: S. cerevisiae MEP2-GFP strain, 3 h, at 10 µM, stronger effect = higher value
# [4] = yeast AGP1-GFP fluorescence change, single-dose – cell-based, flow cytometry, S. cerevisiae, cherry picks, confirmation (AID 2273);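 note: median GFP channel fluorescence over the whole cell population gate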; conditions: S. cerevisiae AGP1-GFP strain, 3 h, at 10 µM
# [5] = TOR pathway CIT2 reporter hit retest – S. cerevisiae, GFP fusion, cherry picks, mother/daughter gates, confirmation (AID 2274); conditions: S. cerevisiae CIT2-GFP strain, flow cytometry, 3 h, at 10 µM, stronger effect = higher value
# [6] = measured here: daughter cell gate
# [7] = measured here: mother cell gate
# [8] = measured here: daughter cell gate response
# [9] = measured here: mother cell gate response
Compound,GFP response vs DMSO [1],"GFP response vs DMSO [1, 6] [%]","GFP response vs DMSO [1, 7] [%]",GFP response relative to DMSO [2],"GFP response relative to DMSO [2, 8] [%]","GFP response relative to DMSO [2, 9] [%]",GFP response vs DMSO [3],"GFP response, % of DMSO [4]","GFP response, % of DMSO [5]","GFP response, % of DMSO [5, 6] [%]","GFP response, % of DMSO [5, 7] [%]"
CCCCOC(=O)C1CCC[C@@H](C)N1 (stereo not given in full),101% (inactive),102,100,98.9% (inactive),101,99.5,103% (inactive),102% (inactive),100% (inactive),101,100
CCCN1CCN(C(=O)c2oc3ccccc3c2NC(=O)COc2ccc(OC)cc2)CC1,98.6% (inactive),100,99.8,95.4% (inactive),96,95.1,102% (inactive),98.1% (inactive),105% (inactive),106,106
CCc1nnc(NC(=O)c2ccc(S(=O)(=O)N(CC)Cc3ccccc3)cc2)o1,98.4% (inactive),97.8,98.8,102% (inactive),105,99.5,102% (inactive),101% (inactive),105% (inactive),106,104
Cc1c(Br)c(O)c(Br)c2sc(=O)oc12,96.2% (inactive),101,94.2,125% (inactive),123,129,105% (inactive),101% (inactive),97.3% (inactive),101,94.4
O=C(c1ccc([N+](=O)[O-])o1)N1CCN(c2nc3c(F)cc(F)cc3s2)CC1,80.1% (inactive),78,67.5,250% (active),169,232,197% (active),102% (inactive),142% (inactive),108,121
COC(=O)c1cc(N2C(=O)C3C(C2=O)C2(C)C=CC3(C)O2)ccc1Cl (stereo not given),101% (inactive),101,92.5,193% (active),173,177,110% (inactive),106% (inactive),101% (inactive),109,88.6
Cc1cc(=O)[nH]c(-n2nc(C)cc2C)n1,98% (inactive),99.1,97.8,101% (inactive),101,100,105% (inactive),99.8% (inactive),94.4% (inactive),97.4,91.9
O=C(Nc1nccs1)C1CCCN1S(=O)(=O)c1ccc(F)cc1 (stereo not given),98.8% (inactive),99.8,100,96.2% (inactive),100,95.2,100% (inactive),100% (inactive),110% (inactive),103,114
N#C/C(=C\c1c(N2CCCCC2)nc2ccccn2c1=O)C(=O)NCc1ccco1,98.7% (inactive),98.8,99.5,97.7% (inactive),97.9,96.5,97.5% (inactive),99.7% (inactive),99.3% (inactive),100,96.8
CCCn1c(=O)c(C(=O)NCc2ccc(OC)c(OC)c2)c(O)c2ccccc21,98% (inactive),97.6,97.6,102% (inactive),102,103,107% (inactive),95% (inactive),101% (inactive),97.2,101
O=C(Oc1c(Cl)cc(Cl)c2cccnc12)c1ccco1,103% (inactive),89.2,100,196% (active),148,199,128% (inactive),95.9% (inactive),95.9% (inactive),86.6,93.2
CCc1nnc(NC(=O)c2ccc(S(=O)(=O)N(CC(C)C)CC(C)C)cc2)o1,101% (inactive),97.6,102,98.2% (inactive),97.5,97.3,101% (inactive),100% (inactive),102% (inactive),103,101
Cc1ccc2c(c1)/C(=C/c1ccc(F)cc1)C(=O)N2,94.5% (inactive),92.2,92.7,124% (inactive),110,123,108% (inactive),98.4% (inactive),95.8% (inactive),97.6,94.9
COc1cccc(-c2nnc(NC(=O)c3ccc(S(=O)(=O)N(CC(C)C)CC(C)C)cc3)o2)c1,99.7% (inactive),99.8,100,98.8% (inactive),97.9,97.5,102% (inactive),101% (inactive),102% (inactive),102,101
Cc1cccn2c(=O)c(/C=C(\C#N)C(=O)NCc3ccco3)c(N3CCCC(C)C3)nc12 (stereo not given),99.8% (inactive),99.1,99.5,96.1% (inactive),96.6,97.2,98.8% (inactive),101% (inactive),99.7% (inactive),100,99.7
Cc1[nH]c2ccccc2c1C(c1ccccn1)N1CCC(C(N)=O)CC1 (stereo not given),97.4% (inactive),99.1,96.6,96.7% (inactive),99.2,97.2,98.3% (inactive),94.7% (inactive),101% (inactive),103,101
CCCCn1c(-c2csc3c2CCCC3)n[nH]c1=S,91.5% (inactive),88.2,94.1,122% (inactive),117,128,93.3% (inactive),95.6% (inactive),80.6% (inactive),77.9,80.5
COc1ccc(NC2=C(Cl)C(=O)N(CCc3ccccc3)C2=O)c(OC)c1,98% (inactive),96.6,97.2,102% (inactive),101,104,98.8% (inactive),97.9% (inactive),98.4% (inactive),98.4,97.7
Cc1ccc(N2C(=O)CC(Sc3ncn[nH]3)C2=O)cc1C (stereo not given),106% (inactive),111,101,137% (inactive),133,140,109% (inactive),100% (inactive),104% (inactive),112,97.3
CCOc1cc(/C=C2/N=C(c3ccc4c(c3)OCO4)OC2=O)ccc1OC(C)=O,92% (inactive),87.5,94.2,95.7% (inactive),95.9,96.2,101% (inactive),103% (inactive),97.3% (inactive),95.6,98.1
COc1ccc(OC)c(C2CC(c3c(-c4ccccc4)c4cc(Cl)ccc4[nH]c3=O)=NN2S(C)(=O)=O)c1 (stereo not given),100% (inactive),99,102,92.6% (inactive),92.5,97.2,100% (inactive),96.1% (inactive),97.8% (inactive),96.5,97.7
CCOc1ccc(/C=C2\N=C(c3cccs3)OC2=O)cc1OC,95% (inactive),95.2,93.9,98.2% (inactive),97.5,99.4,101% (inactive),94.5% (inactive),97.3% (inactive),95.6,98.1
CNC(=O)c1c(O)c2cccc3c2n(c1=O)CC3,102% (inactive),99.1,103,94.2% (inactive),90.7,94.6,97.5% (inactive),100% (inactive),93.5% (inactive),90.9,93.3
O=C(Nc1nc2ccc(F)cc2s1)c1ccccn1,102% (inactive),102,99.3,185% (active),156,193,116% (inactive),107% (inactive),99.7% (inactive),105,92.8
COC(=O)Cc1csc(Nc2ccc(F)c(Cl)c2)n1,101% (inactive),102,100,97.4% (inactive),98.7,98.3,95.7% (inactive),93.7% (inactive),110% (inactive),106,107
Cc1cccc(Nc2nc(-c3ccccn3)cs2)n1,77.9% (inactive),104,66.6,137% (inactive),138,120,110% (inactive),89.8% (inactive),100% (inactive),121,83.7
Cc1ccc(-c2ccc(CCC(=O)O)o2)cc1,102% (inactive),95.9,101,147% (inactive),139,150,95.7% (inactive),94.8% (inactive),90% (inactive),85,90.2
CC(=O)c1ccc(N2CCN(C(=O)c3ccc(Br)cc3)CC2)c(F)c1,111% (inactive),95.4,110,160% (active),117,160,117% (inactive),115% (inactive),111% (inactive),88.1,104
O=S(=O)(c1cccc(C(F)(F)F)c1)c1ccc(O)cn1,98.8% (inactive),99.4,98.5,96.7% (inactive),99.2,95.1,100% (inactive),94.7% (inactive),104% (inactive),106,103
NS(=O)(=O)c1ccc(Sc2ccccn2)c([N+](=O)[O-])c1,97.4% (inactive),98.6,98.5,97.9% (inactive),99.2,98.3,100% (inactive),101% (inactive),98.3% (inactive),101,98.5
